The results in this text go back to ChEMBL document CHEMBL3763111, “Identification of a diverse indole-2-carboxamides as a potent antileishmanial chemotypes” (Eur J Med Chem, 2016).

By CC50 is commonly meant the concentration giving 50% cytotoxicity. As a reminder, the IC50 is the concentration that gives 50% inhibition. As usually defined, the inhibition in vivo is how much of the control response was suppressed. Usually inhibition stands for the relative decrease from the control value, in per cent.

Test system in the first data set: not listed separately
Briefly: Cytotoxicity against African green monkey Vero cells after 72 hrs by MTT assay. Particulars: chlorocebus sabaeus. The format is cell-based. The method, boiled down: (§1)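 Vero or J-774A.1 cells (1 x 10^5 cells/mL) exposed to 7 concentrations starting from 400 µM for 72 h. MTT (5 mg/mL stock) then added for 2 h at 37°C. Formazan dissolved in DMSO; absorbance read at 544 nm. CC50 estimated per Huber & Koella; mean ± SD of two independent assays in duplicate.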
Background: Tetrazolium dyes change colour on reduction, which living cells bring about.
`CC(C)(C)NC(=O)C(c1ccc(Br)cc1)N(CC(=O)NCCCN1CCOCC1)C(=O)c1cc2ccccc2[nH]1` (configuration not stated) displayed a cytotoxic concentration (CC50) at 72 h above 400 µM.

`COc1ccc(CNC(=O)CN(C(=O)c2cc3ccccc3[nH]2)C(C(=O)NC(C)(C)C)c2cc(OC)c(OC)c(OC)c2)cc1` (configuration not stated) showed a CC50 at 72 h of 70.3 µM.

On to `CC(C)(C)NC(=O)C(c1ccc(Cl)cc1)N(CC(=O)NCc1ccncc1)C(=O)c1cc2ccccc2[nH]1` (configuration not stated), for which the CC50 at 72 h was above 400 µM.

`COc1cc(C(C(=O)NC(C)(C)C)N(CC(=O)NCc2ccccc2)C(=O)c2cc3ccccc3[nH]2)cc(OC)c1OC` (configuration not stated) registered a CC50 at 72 h of 176 µM.

`CC(C)(C)NC(=O)C(c1ccc(Cl)cc1)N(CC(=O)NCCCN1CCOCC1)C(=O)c1cc2ccccc2[nH]1` (configuration not stated) registered a half-maximal cytotoxic concentration (CC50) at 72 h of 212 µM.

With `CC(C)(C)NC(=O)C(c1ccc(Cl)cc1)N(CC(=O)NCc1ccccc1)C(=O)c1cc2ccccc2[nH]1` (configuration not stated), the CC50 at 72 h is 248 µM.

Compound `COc1cc(C(C(=O)NC(C)(C)C)N(CC(=O)NCc2ccc(Cl)c(Cl)c2)C(=O)c2cc3ccccc3[nH]2)cc(OC)c1OC` (configuration not stated) had a CC50 at 72 h of 72.9 µM.

In the case of `COc1ccc(CNC(=O)CN(C(=O)c2cc3ccccc3[nH]2)C(C(=O)NC(C)(C)CC(C)(C)C)c2ccc(Cl)cc2)cc1` (configuration not stated), the CC50 at 72 h is above 400 µM.

The test system of a further data set is Leishmania donovani. Briefly: Antileishmanial activity against Leishmania donovani MHOM/IN/80/Dd8 amastigotes infected in mouse J774A.1 cells incubated for 72 hrs by luminometric analysis. The class given is functional, organism-based. Particulars: MHOM/IN/80/Dd8, J774.A1, 72 h. Summed up:
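Macrophages seeded at 4 x 10^4/mL in RPMI-1640 with 10% FCS for 24 h, then infected with stationary-phase promastigotes (4 x 10^5/mL) for 24 h. Free parasites washed off. Compounds added as 7-point two-fold dilutions from 40 µM; 72 h at 37°C. Read-out was Steady Glo luminescence. IC50 from four-parameter Hill fit; two independent assays in duplicate.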
`CCCCCCCCCCCCCCCCOP(=O)([O-])OCC[N+](C)(C)C` [MILTEFOSINE]: the half-maximal inhibitory concentration (IC50) was found to be 8.4 µM.

Compound `CC(C)(C)NC(=O)C(c1ccc(Br)cc1)N(CC(=O)NCCCN1CCOCC1)C(=O)c1cc2ccccc2[nH]1` (configuration not stated) registered an IC50 of 1 µM.

The compound `COc1ccc(CNC(=O)CN(C(=O)c2cc3ccccc3[nH]2)C(C(=O)NC(C)(C)C)c2cc(OC)c(OC)c(OC)c2)cc1` (configuration not stated) had an IC50 of 9.2 µM.

For the compound `CC(C)(C)NC(=O)C(c1ccc(Cl)cc1)N(CC(=O)NCc1ccncc1)C(=O)c1cc2ccccc2[nH]1` (configuration not stated), the half-inhibitory concentration (IC50) turned out to be 6.4 µM.

As to `COc1cc(C(C(=O)NC(C)(C)C)N(CC(=O)NCc2ccccc2)C(=O)c2cc3ccccc3[nH]2)cc(OC)c1OC` (configuration not stated), the IC50 is above 40 µM.

The compound `CC(C)(C)NC(=O)C(c1ccc(Cl)cc1)N(CC(=O)NCCCN1CCOCC1)C(=O)c1cc2ccccc2[nH]1` (configuration not stated) showed an IC50 of 2.1 µM.

For the compound `CC(C)(C)NC(=O)C(c1ccc(Cl)cc1)N(CC(=O)NCc1ccccc1)C(=O)c1cc2ccccc2[nH]1` (configuration not stated), the 50% inhibitory concentration (IC50) worked out at 8.8 µM.

Regarding `COc1cc(C(C(=O)NC(C)(C)C)N(CC(=O)NCc2ccc(Cl)c(Cl)c2)C(=O)c2cc3ccccc3[nH]2)cc(OC)c1OC` (configuration not stated), the IC50 was found to be 6.3 µM.

`COc1ccc(CNC(=O)CN(C(=O)c2cc3ccccc3[nH]2)C(C(=O)NC(C)(C)CC(C)(C)C)c2ccc(Cl)cc2)cc1` (configuration not stated) displayed an IC50 of 3.1 µM.

Test system in the next data set: not listed separately
Kind of data set: (§2) Selectivity index, ratio of CC50 for African green monkey Vero cells to IC50 for Leishmania donovani MHOM/IN/80/Dd8 amastigotes infected in mouse J774A.1 cells. The format is functional.
Conditions: not given
The method, boiled down:
(§3)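 Ratio of Vero-cell MTT CC50 to IC50 against intracellular amastigotes, both measured in this work.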
With `CCCCCCCCCCCCCCCCOP(=O)([O-])OCC[N+](C)(C)C` [MILTEFOSINE], the “Ratio CC50/IC50” value is recorded as 6.

For `CC(C)(C)NC(=O)C(c1ccc(Br)cc1)N(CC(=O)NCCCN1CCOCC1)C(=O)c1cc2ccccc2[nH]1` (configuration not stated), the “Ratio CC50/IC50” value was above 400.

As to `COc1ccc(CNC(=O)CN(C(=O)c2cc3ccccc3[nH]2)C(C(=O)NC(C)(C)C)c2cc(OC)c(OC)c(OC)c2)cc1` (configuration not stated), the “Ratio CC50/IC50” value is 7.

Consider `CC(C)(C)NC(=O)C(c1ccc(Cl)cc1)N(CC(=O)NCc1ccncc1)C(=O)c1cc2ccccc2[nH]1` (configuration not stated), for which the “Ratio CC50/IC50” value is listed as above 62.

On to `COc1cc(C(C(=O)NC(C)(C)C)N(CC(=O)NCc2ccccc2)C(=O)c2cc3ccccc3[nH]2)cc(OC)c1OC` (configuration not stated), for which the “Ratio CC50/IC50” value is on record as below 4.

Regarding `CC(C)(C)NC(=O)C(c1ccc(Cl)cc1)N(CC(=O)NCCCN1CCOCC1)C(=O)c1cc2ccccc2[nH]1` (configuration not stated), the “Ratio CC50/IC50” value stood at 101.

Regarding `CC(C)(C)NC(=O)C(c1ccc(Cl)cc1)N(CC(=O)NCc1ccccc1)C(=O)c1cc2ccccc2[nH]1` (configuration not stated), the “Ratio CC50/IC50” value is on record as 28.

In the case of `COc1cc(C(C(=O)NC(C)(C)C)N(CC(=O)NCc2ccc(Cl)c(Cl)c2)C(=O)c2cc3ccccc3[nH]2)cc(OC)c1OC` (configuration not stated), the “Ratio CC50/IC50” value worked out at 11.

Turning to `COc1ccc(CNC(=O)CN(C(=O)c2cc3ccccc3[nH]2)C(C(=O)NC(C)(C)CC(C)(C)C)c2ccc(Cl)cc2)cc1` (configuration not stated), the “Ratio CC50/IC50” value is above 129.

The test system of the next data set is Vero. The data set is described as §2. The class given is functional.
Conditions: not given
Summed up:
as §3
In the case of Sodium stibo-gluconate, the Ratio CC50/IC50 is above 7.

Test system in the next data set: not listed separately
Kind of data set: Cytotoxicity against mouse J774A.1 cells after 72 hrs by MTT assay. The format is cell-based, J774.A1.
Conditions: not given
Summed up: as §1
In the case of `CCCCCCCCCCCCCCCCOP(=O)([O-])OCC[N+](C)(C)C` [MILTEFOSINE], the cytotoxic concentration (CC50) at 72 h is 14.3 µM.

With `CC(C)(C)NC(=O)C(c1ccc(Br)cc1)N(CC(=O)NCCCN1CCOCC1)C(=O)c1cc2ccccc2[nH]1` (configuration not stated), the CC50 at 72 h was determined as 147 µM.

On to `COc1ccc(CNC(=O)CN(C(=O)c2cc3ccccc3[nH]2)C(C(=O)NC(C)(C)C)c2cc(OC)c(OC)c(OC)c2)cc1` (configuration not stated), for which the cytotoxic concentration (CC50) at 72 h came out at 53.6 µM.

In turn, `CC(C)(C)NC(=O)C(c1ccc(Cl)cc1)N(CC(=O)NCc1ccncc1)C(=O)c1cc2ccccc2[nH]1` (configuration not stated) came in with a half-maximal cytotoxic concentration (CC50) at 72 h of 129 µM.

With `COc1cc(C(C(=O)NC(C)(C)C)N(CC(=O)NCc2ccccc2)C(=O)c2cc3ccccc3[nH]2)cc(OC)c1OC` (configuration not stated), the midpoint of cytotoxicity, the CC50 at 72 h, lay at 66.8 µM.

`CC(C)(C)NC(=O)C(c1ccc(Cl)cc1)N(CC(=O)NCCCN1CCOCC1)C(=O)c1cc2ccccc2[nH]1` (configuration not stated) had a CC50 at 72 h of 198 µM.

For the compound `CC(C)(C)NC(=O)C(c1ccc(Cl)cc1)N(CC(=O)NCc1ccccc1)C(=O)c1cc2ccccc2[nH]1` (configuration not stated), it took 152 µM to reach half-maximal cytotoxicity (CC50 at 72 h).

Take `COc1cc(C(C(=O)NC(C)(C)C)N(CC(=O)NCc2ccc(Cl)c(Cl)c2)C(=O)c2cc3ccccc3[nH]2)cc(OC)c1OC` (configuration not stated): the 50% cytotoxic concentration (CC50) at 72 h turned out to be 61.4 µM.

As to `COc1ccc(CNC(=O)CN(C(=O)c2cc3ccccc3[nH]2)C(C(=O)NC(C)(C)CC(C)(C)C)c2ccc(Cl)cc2)cc1` (configuration not stated), the midpoint of cytotoxicity, the CC50 at 72 h, lay at 51.2 µM.

In another data set the test system is Leishmania donovani. Kind of data set: Potency index, ratio of IC50 for miltefosine to IC50 for test compound against Leishmania donovani MHOM/IN/80/Dd8 amastigotes infected in mouse J774A.1 cells. The class given is functional.
Conditions: not given
Regarding `CC(C)(C)NC(=O)C(c1ccc(Cl)cc1)N(CC(=O)NCCCN1CCOCC1)C(=O)c1cc2ccccc2[nH]1` (configuration not stated), the “Ratio IC50” value worked out at 4.

Another data set has as its system Leishmania donovani. Briefly: Antileishmanial activity against amastigote stage of Leishmania donovani MHOM/IN/80/Dd8 infected in golden hamster at 50 mg/kg/day, ip administered for 5 days measured on day 7 of last dose by Geimsa staining method. The class given is functional. The note with it: MHOM/IN/80/Dd8, ip. Summed up: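 Inbred golden hamsters (40–45 g) infected intracardially with 1x10^7 amastigotes; only animals with +1 infection at 15-day spleen biopsy used. Five to six per group. Aqueous compound given ip at 50 mg/kg/day for 5 days, starting 2 days after biopsy. Splenic biopsy on day 7 after last dose, Giemsa-stained. Percent inhibition by formula relative to initial and untreated-control counts; pooled from at least two experiments.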
Compound `CC(C)(C)NC(=O)C(c1ccc(Br)cc1)N(CC(=O)NCCCN1CCOCC1)C(=O)c1cc2ccccc2[nH]1` (configuration not stated) showed an inhibition in vivo at 50 mg/kg/day of 63.5%.

The next data set relates to Syrian golden hamster. Kind of data set: Toxicity in golden hamster infected with amastigote stage of Leishmania donovani MHOM/IN/80/Dd8 assessed as abnormality in behaviour at 50 mg/kg/day, ip administered for 5 days. Particulars: in vivo, 120 h. The class given is organism-based, Mesocricetus auratus.
As for `CCCCCCCCCCCCCCCCOP(=O)([O-])OCC[N+](C)(C)C` [MILTEFOSINE], the Activity result was “Non-toxic”.

For `CC(C)(C)NC(=O)C(c1ccc(Br)cc1)N(CC(=O)NCCCN1CCOCC1)C(=O)c1cc2ccccc2[nH]1` (configuration not stated), the Activity result was “Non-toxic”.

For another data set, the system named is Leishmania donovani. Briefly: Antileishmanial activity against amastigote stage of Leishmania donovani MHOM/IN/80/Dd8 infected in golden hamster at 30 mg/kg, po administered for 5 days measured on day 7 of last dose by Geimsa staining method. The class given is functional. Particulars: MHOM/IN/80/Dd8, po. Summed up: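 Golden hamsters (inbred, either sex, 40–45 g) were infected intracardially with 1x 10^7 L. donovani amastigotes. Spleen biopsy at day 15; animals with +1 infection (5–10 amastigotes/100 spleen cell nuclei) were used, 5–6 per group. Dosing started 2 days after biopsy and ran 5 consecutive days. Day-7 post-treatment splenic amastigotes were counted by Giemsa stain; percent inhibition was computed against initial and untreated-control counts.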
For `CCCCCCCCCCCCCCCCOP(=O)([O-])OCC[N+](C)(C)C` [MILTEFOSINE], at 30 mg/kg the inhibition in vivo was 98.1%.

A further data set concerns Leishmania donovani. Briefly: Antileishmanial activity against amastigote stage of Leishmania donovani MHOM/IN/80/Dd8 infected in golden hamster at 40 mg/kg, ip administered for 5 days measured on day 7 of last dose by Geimsa staining method. The class given is functional, organism-based.
Conditions: not given
In the case of Sodium stibo-gluconate, the inhibition came out at 86.9%.
